# Data published in PubChem BioAssay AID1885 (Broad Institute, 2009).
# Among all 300,000 compounds or so, about 4,400 (1.5%) were called active.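 The calls were made as follows: active = mean inhibition across valid replicates above about 55% (limit read from the data); inconclusive = mean below that limit but half or more replicates reach it; inactive = mean below it, under half of replicates reach it.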 Shown is part of a subset that was picked to be rich in actives.
# Experiment: Trypanosoma cruzi replication blockers in host cells – luminescence, NIH3T3 host cells, primary screen (AID 1885);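 also: signal also drops with host cell toxicity which is not excluded here; 0% = plate median of DMSO wells and 100% = zero luminescence signal; higher percent means less beta-gal luminescence so fewer parasites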
# Conditions: T. cruzi beta-gal in NIH3T3, luminescence, 90 h; active compounds read high; concentration not given here
# How it was run: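 Material: NIH/3T3 host cells with β-galactosidase reporter T. cruzi; Input: 5,000 host fibroblasts per well; Medium: DMEM, 2% fetal bovine serum; Compound: 50 nL DMSO compound solution per well; Schedule: 3 h host attachment, then at least 90 h co-culture; Detection: luminescent β-galactosidase signal after 60 min lysis.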
row,Compound,inhibition
1,CN1CCc2ccccc2C1Cc1ccccc1NC(=O)c1sc2ccccc2c1Cl (stereo not drawn),54.6% (active)
2,CC12CCC(=O)N1C(C(=O)Nc1ccc(F)c(F)c1F)CS2 (stereo not drawn),-7.75% (inactive)
3,Cc1cc(C)c2nc(SCCC#N)nc(C)c2c1,1.26% (inactive)
4,CCCSc1nc2sc3c(c2c(=O)n1-c1ccc(OC)cc1)CCN(C)C3,57.4% (active)
5,COc1ccc(NC(=O)c2cc(-c3ccc(C)o3)nc3ccccc23)cc1,14.8% (inactive)
6,OC(COc1ccc(Br)cc1)CN1CCCC1 (stereo not drawn),10.2% (inactive)
7,CC(=O)Nc1cccc(NC(=O)c2ccc3c(c2)CCN3S(C)(=O)=O)c1,-5.53% (inactive)
8,COc1ccccc1CNC(=O)COn1nnc2ccc(S(=O)(=O)N3CCOCC3)cc21,3.8% (inactive)
9,Cc1cc(NC(=O)CCC2COc3ccccc3O2)no1 (stereo not drawn),1.39% (inactive)
10,Cc1cc(C)c(S(=O)(=O)n2cc(C(C)C(N)C(=O)O)c3ccccc32)c(C)c1 (stereo not drawn),-6.09% (inactive)
11,CC(=O)c1cccc(CN2CCC(CO)(Cc3ccccc3)CC2)c1,11.2% (inactive)
12,Cc1c(C)n(Cc2ccc(Cl)cc2)c2ccc(C(=O)NCCCN3CCOCC3)cc12,12.7% (inactive)
13,COc1ccc(CC(=O)Nc2ccc3c(c2)CCC3)cc1S(=O)(=O)N1CCOCC1,-10.7% (inactive)
14,CCN(CC)c1ccc(S(=O)(=O)N2CCCCC2)cc1NC(=O)C1=COCCO1,61% (active)
15,Cc1ccc(OCCNC(=O)CCNS(=O)(=O)c2ccc(Br)cc2)cc1,-1.12% (inactive)
16,CN1CCN(c2ccc(S(=O)(=O)N3CCOCC3)cc2NC(=O)CCc2ccccc2)CC1,54.9% (active)
17,CC(=O)c1ccc(S(=O)(=O)N2CCC3(CC2)OCCO3)cc1,4.17% (inactive)
18,COc1ccc(C(CNC(=O)c2ccc(S(=O)(=O)Nc3ccccc3C)cc2)N2CCOCC2)cc1 (stereo not drawn),-0.159% (inactive)
19,O=C(NCCN1CCOCC1)c1cc(-c2cccs2)nc2ccccc12,-5.61% (inactive)
20,Cc1ccc(Cc2nnc(SCC(=O)Nc3ccccc3C)[nH]c2=O)cc1,-3.22% (inactive)

row,Compound,inhibition
1,OCCNc1nc(Nc2ccc(Cl)c(Cl)c2)nc2ccccc12,64.3% (active)
2,O=C(COC(=O)c1c2c(nc3ccccc13)CCCC2)c1ccc(Br)s1,-9.74% (inactive)
3,NC(=O)c1ccccc1NC(=O)c1ccccc1F,-8.84% (inactive)
4,CN(CCOc1ccccc1)C(=O)c1cc(COc2c(F)cccc2F)on1,-2.25% (inactive)
5,COc1cccc(NC(=S)N(CCc2c(C)[nH]c3ccccc23)Cc2ccco2)c1,18.1% (inactive)
6,Cc1ccc(NC(=O)c2cnc(SCC(=O)NCC3CCCO3)n(C)c2=O)cc1 (stereo not drawn),-7.14% (inactive)
7,CN1CCC(=NNC(=O)c2ccc(N(Cc3ccc(Cl)cc3)S(C)(=O)=O)cc2)CC1,8.52% (inactive)
8,Cc1ccn(C(CC(=O)c2ccc(Br)cc2)C(=O)O)n1 (stereo not drawn),-6.81% (inactive)
9,Cn1c2ccccc2c(=O)c2c(=O)n(Cc3ccco3)c(COc3ccccc3)nc21,62.2% (active)
10,COc1cccc(-c2nc(CS(=O)(=O)CC(=O)NCCc3ccc(OC)c(OC)c3)c(C)o2)c1,21.5% (inactive)
11,COC(=O)c1ccc(SCc2ccccc2)nc1,-10.6% (inactive)
12,COc1cccc(NC(=O)c2nn(C34CC5CC(CC(C5)C3)C4)cc2[N+](=O)[O-])c1,16.7% (inactive)
13,Cc1cc(OCC(=O)NC2CCN(C)CC2)ccc1[N+](=O)[O-],49.2% (inactive)
14,CC1CCN(C(=O)c2cccc(S(=O)(=O)N3CCCc4ccccc43)c2)CC1,12.1% (inactive)
15,CCCCCC(=O)N1CCN(S(=O)(=O)c2ccc3c(c2)OCCCO3)CC1,-5.19% (inactive)
16,CCN(CC)P(=O)(Nc1ccc(SC(F)F)cc1)c1ccc(N(C)C)cc1NC(=O)c1ccco1 (stereo not drawn),68.4% (active)
17,CC(=O)N(CCCN(C)C)c1nc2ccc(C)cc2s1,57.7% (active)
18,CN1CCN(c2ccc(NC(=O)c3ccc4c(c3)[nH]c(=O)n4Cc3ccc(F)cc3)cc2)CC1,65.8% (active)
19,Cc1sc(NC(=O)C2=COCCO2)c(C#N)c1C,6.24% (inactive)
20,C(=N\N1CCN(c2ccccn2)CC1)/C1=C(N2CCOCC2)C(=C/c2ccccc2)/CC1,-15.4% (inactive)

row,Compound,inhibition
1,COc1cc(C2/C(=C(\O)c3ccc4c(c3)CC(C)O4)C(=O)C(=O)N2c2nnc(C)s2)cc(OC)c1OC (stereo not drawn),-5.79% (inactive)
2,CCc1noc(C)c1C(=O)Oc1ccc(N(C)S(=O)(=O)c2ccc(C)c(C)c2)cc1,31% (inactive)
3,Cc1ccc(S(=O)(=O)n2cccc2CO)cc1,-12.2% (inactive)
4,OCC(O)CN(c1ccccc1)c1ccccc1 (stereo not drawn),-11.6% (inactive)
5,COc1ccc(C(=O)Cc2cnn(-c3ccccc3)c2)c(O)c1,33.1% (inactive)
6,COc1ccccc1NC(=O)CN1CCN(S(=O)(=O)c2ccc(Br)cc2)CC1,8.31% (inactive)
7,COc1ccc2oc(=O)cc(-c3cc4ccccc4o3)c2c1,0.932% (inactive)
8,CC(C)Cn1c(N)c(C(=O)NCc2cccs2)c2nc3ccccc3nc21,59.8% (active)
9,O=C(/C=C/c1ccc(Cl)c([N+](=O)[O-])c1)c1ccc(O)cc1,-0.939% (inactive)
10,CC(=O)N1CCN(CC(C)(C)NS(=O)(=O)c2ccc(C)cc2)CC1,11.8% (inactive)
11,COC(=O)C1=C(C)Nc2ncnn2C1c1cccnc1 (stereo not drawn),17.7% (inactive)
12,COc1ccc(-c2cc(C(=O)N3CCN(Cc4ccc5c(c4)OCO5)CC3)on2)cc1OC,-12.7% (inactive)
13,N#Cc1ccc(-c2ccc(Cl)cc2)nc1Oc1ccc(F)cc1,14.3% (inactive)
14,CC(C)(C)NC(=O)CN1CCC(NC(=O)C23CC4CC(CC(C4)C2)C3)CC1,26.6% (inactive)
15,CC1(c2ccccc2)CC(C)(C)N(C(=O)c2cc([N+](=O)[O-])cc([N+](=O)[O-])c2)c2ccccc21 (stereo not drawn),62.7% (active)
16,CCN1C(=O)[C@H]2[C@@H](c3ccc(-c4ccc(OC)cc4)cc3)N[C@@](Cc3ccccc3)(C(=O)OC)[C@H]2C1=O,-3.65% (inactive)
17,COC(=O)c1cc(NC(=O)c2nn(C)c(=O)c3ccccc23)cc(C(=O)OC)c1,-14.3% (inactive)
18,Cc1cc(C)c(NC(=O)C[N+](C)(C)CC(O)COc2cccc3ccccc23)c(C)c1 (stereo not drawn),39.6% (inactive)
